Screening results from PubChem BioAssay.
Shown are actives, neighbours in structure and some others; about 3.1% of the full set was active somewhere.
EWS-Fli block: blocks EWS/Fli oncoprotein-driven transcription; A673 NR0B1-luciferase reporter, viability-normalised; actives 0.67% (n = 350,000); inhibition, % at 12.6 µM;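 active = mean inhibition of at least 50% after viability correction, with every replicate also passing that limit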;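 note: firefly luciferase signal divided by Alamar Blue viability fluorescence both relative to DMSO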
PAX8 inh HTS: inhibitors of PAX8 transcriptional activity in RMG-I cells. actives 1.2% (n = 360,000). inhibition, % at 12.6 µM. RMG-I TPO-luciferase reporter, SteadyGlo, 24 h;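 active = mean replicate inhibition at least 60% with every replicate also reaching 60%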;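 note: luciferase light reporting Pax8 driven TPO promoter activity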
FN deposition inh: fibronectin deposition inhibition. inhibition, % at 12.6 µM. AH1F fibroblasts, Alexa488-fibronectin deposition fluorescence, overnight. AID 743247. actives 0.086% (n = 350,000);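 active = mean inhibition across replicates of 30% or more, regardless of how many single replicates reach that level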
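Assay system: AH1F fibroblasts / Quantity: 10000 cells per well / Medium: DMEM plus 2% serum, read in PBS / Reagent: labelled fibronectin 24 nM / Dosing: single dose, pinned / Times: 1 h cell attachment, overnight exposure to compound and label / Signal: fluorescence, ex 485 nm, em 525 nm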
HIV Env fusion: blocks HIV Env-driven cell-cell fusion; HeLa-JRFL Env/CEM21 cell fusion, luciferase; inhibition, % at 12.3 µM; actives 1.1% (n = 360,000);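 active = mean replicate inhibition score of at least 50 and every replicate individually at or above 50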
FGF22 binding: FGF22 (human) thermal shift binding; Q9HCT0; recombinant FGF22 thermal shift, SYPRO orange fluorescence; percent of sucrose octasulfate shift, DMSO zero; activity (Tm shift, normalised), % at 9.99 µM; actives 1.5% (n = 340,000); AID 651658;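 active = mean Tm shift, scaled 0 neutral to 100 positive control, at about 1.3% or above, every replicate too, limit read from the data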
Target sequence (Q9HCT0 whole entry, looked up): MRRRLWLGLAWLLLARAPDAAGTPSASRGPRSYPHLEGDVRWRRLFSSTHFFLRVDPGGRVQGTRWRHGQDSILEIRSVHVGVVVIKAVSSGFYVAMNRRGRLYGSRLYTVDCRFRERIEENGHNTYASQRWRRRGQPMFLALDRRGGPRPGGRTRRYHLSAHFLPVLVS
PGC1a acetyl inh: lowers PGC1a acetylation signal in U2OS cells; actives 0.17% (n = 350,000); AlphaScreen anti-acetyl-lysine; with virally co-expressed GCN5 acetyltransferase; inhibition, % at 15.6 µM;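 active = every replicate shows inhibition of at least 40%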
Large screens that a line does not name were inactive; ! = not active in a repeat; [ ] = another dose, or the depositor's remark.

C[C@H]1CN([C@@H](C)CO)C(=O)c2cc(C#CCC3CCCC3)cnc2O[C@@H]1CN(C)S(=O)(=O)c1cccs1	PAX8 inh HTS 67.0 (no result: FN deposition inh)
CCCC#Cc1ccc2c(c1)[C@@H]1[C@@H](CCN1S(=O)(=O)c1ccccc1OC)[C@@H](CO)N2	none (no result: PAX8 inh HTS, HIV Env fusion, FGF22 binding, PGC1a acetyl inh)
C[C@H](CO)N1C[C@H](C)[C@@H](CN(C)Cc2ccncc2)Oc2ccc(NC(=O)Nc3cccc4ccccc34)cc2CC1=O	PAX8 inh HTS 66.9 (no result: EWS-Fli block, FN deposition inh, FGF22 binding)
C[C@H](CO)N1C[C@H](C)[C@H](CN(C)S(=O)(=O)c2ccccc2)Oc2c(cccc2N(C)C)C1=O	none (no result: HIV Env fusion)
C[C@H]1CN([C@@H](C)CO)C(=O)c2cccc(NC(=O)CCCCCC(=O)Nc3ccccc3N)c2O[C@H]1CN(C)S(=O)(=O)c1ccc(Cl)cc1	none (no result: PAX8 inh HTS)
C[C@@H]1CCCCO[C@H](CN(C)C(=O)Nc2ccc(C(F)(F)F)cc2)[C@@H](C)CN([C@H](C)CO)C(=O)c2cc(NS(=O)(=O)c3cn(C)cn3)ccc2O1	FGF22 binding 1.5
Cc1cc(Oc2ccc(=O)n(C)n2)nc(SCC(N)=O)n1	none
COc1cc(C(=O)Nc2cccc(-c3nnc(-c4ccco4)o3)c2)ccc1OC(C)=O	FGF22 binding 44 (no result: PGC1a acetyl inh)
COc1ccc(Cn2c(-c3ccc(C)cc3)c[n+]3ccccc23)cc1	PAX8 inh HTS 88.4
O=C(Nc1ccc(C(F)(F)F)cc1)N1C[C@@H]2N[C@H](C1)C2c1ccc(/C=C/c2ccccc2)cc1 (some centres undefined)	PAX8 inh HTS 90.4!, PGC1a acetyl inh 73.5! (no result: HIV Env fusion, FGF22 binding)
O=C(N/N=C/c1ccc(-n2ccnc2)cc1)c1cccs1	HIV Env fusion 75 (no result: FN deposition inh)
Nc1nc(-c2ccc(Cl)cc2)nnc1-c1ccc(Br)cc1	FGF22 binding 44
C[C@H](NC(=O)C[C@@H]1CC[C@H](NC(=O)C2CCOCC2)[C@H](CO)O1)c1ccccc1	none
O=[N+]([O-])c1c(Nc2ccccc2O)cc(Cl)c2nonc12	EWS-Fli block 66, PAX8 inh HTS 91
COC(=O)c1ccccc1S(=O)(=O)N1CCn2cccc2C1C (centres undefined)	FGF22 binding 43.0 (no result: PGC1a acetyl inh)
CC(=O)c1ccc(NC(=O)c2cc(CC(C)C)nc3ccccc23)cc1	HIV Env fusion 57.8
CN(C)S(=O)(=O)c1ccc(Cl)c(NC(=O)CN2CCC(Cc3ccccc3)CC2)c1	none (no result: FN deposition inh)
CCOc1ccc(-c2nnn(CC(=O)NCc3ccco3)n2)cc1	none (no result: EWS-Fli block, FGF22 binding)
C[C@H](CO)N1C[C@H](C)[C@H](CN(C)Cc2ccccc2)OCc2ccccc2-c2ccccc2C1=O	EWS-Fli block 70 (no result: PAX8 inh HTS, HIV Env fusion)
C[C@H](CO)N1C[C@H](C)[C@H](CN(C)Cc2ccccc2)OCCCC[C@H](C)Oc2ccc(NS(=O)(=O)c3ccc(Cl)cc3)cc2C1=O	PAX8 inh HTS 66 (no result: FGF22 binding)
COc1cccc(NC(=O)N(C)C[C@H]2Oc3cc(-c4ccccc4OC)ccc3S(=O)(=O)N([C@H](C)CO)C[C@H]2C)c1	none (no result: FN deposition inh)
Cc1ccc(Cc2cnc(NC(=O)c3ccco3)s2)cc1	none (no result: EWS-Fli block, PAX8 inh HTS, FN deposition inh, HIV Env fusion, FGF22 binding)
CC(=O)/C(=N\Nc1ccccc1)Sc1cccc2cccnc12	none (no result: EWS-Fli block, PAX8 inh HTS, FN deposition inh, HIV Env fusion, FGF22 binding)
Cc1ccccc1S(=O)(=O)N1CC[C@@H]2[C@H](CO)Nc3ccc(-c4cccc(F)c4)cc3[C@@H]21	PAX8 inh HTS 114.0 (no result: HIV Env fusion)
COc1ccc(NC(=O)N2CCCCN3[C@H](CO)[C@H](c4ccc(C5=CCCC5)cc4)[C@H]3C2)cc1	none (no result: FN deposition inh, HIV Env fusion)
Cc1nc2ccc(S(=O)(=O)N(C)CC(=O)Nc3ccccc3F)cc2s1	FGF22 binding 44
S=C(NCCCN1CCOCC1)N1CCN(c2nc(-c3ccc(Cl)cc3)cs2)CC1	HIV Env fusion 75 (no result: PGC1a acetyl inh)
CC[C@@]12C(=O)N(c3cccc(F)c3)C(=O)N1[C@H](c1ccc(Br)cc1)[C@@H]1C(=O)N(C(C)(C)C)C(=O)[C@@H]12	HIV Env fusion 97.9 (no result: FGF22 binding)
COc1ccc(-c2csc(C(C)(O)c3ccc(OC)cc3)n2)cc1 (centres undefined)	none
C[C@@H]1CN([C@@H](C)CO)S(=O)(=O)c2ccc(C3=CCCCC3)cc2O[C@@H]1CN(C)C(=O)C1CCOCC1	none
O=C(CNC(c1ccccc1)c1ccccc1)Nc1ccccc1F	none
O=C(Nc1ccc(F)cc1)N1CC(=O)N2[C@H](CO)[C@H](c3ccc(C4=CCCC4)cc3)[C@H]2C1	none (no result: HIV Env fusion)
CN(C)c1nn2c(-c3ccccc3)nnc2o1	FGF22 binding 43
COc1cc(/C=N/NC(N)=S)cc(Br)c1OCc1ccccc1F	PAX8 inh HTS 70.5 (no result: EWS-Fli block, FGF22 binding, PGC1a acetyl inh)
CCCc1cn(CC[C@H]2CC[C@H](NC(=O)C3CCOCC3)[C@@H](CO)O2)nn1	none
C[C@@H]1CN([C@@H](C)CO)C(=O)c2cc(NS(=O)(=O)c3ccc(Cl)cc3)ccc2O[C@@H](C)CCCCO[C@H]1CN(C)Cc1ccccc1	none (no result: FGF22 binding)
O=C(N[C@@H]1CC[C@H](CCNC(=O)C2CCOCC2)O[C@H]1CO)c1ccncc1	none
CC(=O)Cn1ncc(Br)c(Br)c1=O	PAX8 inh HTS 83.7 (no result: PGC1a acetyl inh)
C[C@H](CO)N1C[C@H](C)[C@H](CN(C)Cc2ccc(F)cc2)OCc2ccccc2-c2ccccc2C1=O	HIV Env fusion 57[16.7 µM]
C[C@@H]1CN([C@H](C)CO)C(=O)c2cc(NS(=O)(=O)c3ccccc3)ccc2O[C@@H](C)CCCCO[C@H]1CN(C)S(=O)(=O)c1ccc(F)cc1	none (no result: FN deposition inh)
Cc1ccc(NC(=O)Nc2nnc(CSCCOc3ccc(Cl)cc3)s2)cc1	none (no result: PGC1a acetyl inh)
COc1cccc(-c2c(-c3cc(OC)cc(OC)c3)n(C)c3ccc(-c4ccc(OC)nc4)cc23)c1	FGF22 binding 43.8 (no result: HIV Env fusion, PGC1a acetyl inh)
CN(C1CCCCC1)S(=O)(=O)c1ccc(SCC(N)=O)nc1	none (no result: FN deposition inh)
CN(C)C(=O)c1ccc(-c2ccc([C@H]3[C@@H](C#N)N(C(=O)C4CCC4)[C@@H]3CO)cc2)cc1	none
C=CC(=O)N=c1sc2ccccc2n1-c1ccccc1	PAX8 inh HTS 92.4
COc1ccc(NC(C)=O)c(C)c1	none (no result: PGC1a acetyl inh)
O=C1NC(Cc2ccccc2)c2nc3cc(F)ccc3c(=O)n2-c2cc3ccccc3cc21 (centres undefined)	PAX8 inh HTS 62.3 (no result: FN deposition inh)
Cc1cc2nc(SCC(=O)Nc3ccccc3C(=O)O)[nH]c2cc1C	FGF22 binding 2.2 (no result: PGC1a acetyl inh)
CCCCOCCCNC(=O)C[C@H]1C[C@@]2(C(=O)OC)C(=C[C@H](C(C)(C)C)O[C@@H]2C)N(Cc2ccc3c(c2)OCO3)C1=O	HIV Env fusion 74 (no result: PGC1a acetyl inh)
CCOc1ccc(NC(=O)c2ccc(F)c(S(=O)(=O)N3CCN(c4ccccn4)CC3)c2)cc1	HIV Env fusion 57 (no result: EWS-Fli block, PAX8 inh HTS, FGF22 binding, PGC1a acetyl inh)
CO[C@H]1CN(C)C(=O)c2ccc(NC(=O)c3ccccc3F)cc2OC[C@H](C)N(C(C)=O)C[C@H]1C	none (no result: HIV Env fusion)
O=C(OCCC12CC3CC(CC(C3)C1)C2)c1ccc(NCc2cc(O)ccc2O)cc1	EWS-Fli block 68 (no result: PGC1a acetyl inh)
CN(Cc1ccccc1)C(=O)c1ccccc1C(=O)OCC(=O)N(Cc1ccccc1)C(C)(C)C	none
Cc1ccccc1S(=O)(=O)NC1OC(=O)C(Cl)=C1Cl (centres undefined)	none (no result: EWS-Fli block, PAX8 inh HTS, FGF22 binding)
CCn1c2ccccc2c2cc(/C=N/n3cn[nH]c3=S)ccc21	PGC1a acetyl inh 41.6 (no result: EWS-Fli block, PAX8 inh HTS, FGF22 binding)
COc1ccc(Nc2ccc(N3C(=O)CCC3=O)cc2[N+](=O)[O-])cn1	none
COC(=O)[C@]12CCCCC=C1N(Cc1cccc3ccccc13)C(=O)[C@H](CC(=O)N1CCN(C(=O)c3ccco3)CC1)C2	PAX8 inh HTS 92.4 (no result: PGC1a acetyl inh)
Cc1cc(C(=O)Nc2ccc3c(c2)C(=O)N(C)[C@@H]2CC[C@H](CC(=O)NCc4ccc(-c5ccccc5)cc4)O[C@H]2CO3)no1	EWS-Fli block 57, PAX8 inh HTS 80 (no result: FN deposition inh, PGC1a acetyl inh)
COc1ccccc1-n1cc([C@@H]2C[C@H]3CN(c4ccccc4)C(=O)[C@]34CCCN24)cn1	PAX8 inh HTS 97.8, HIV Env fusion 58.6
C[C@H](CO)N1C[C@H](C)[C@H](CN(C)S(C)(=O)=O)Oc2ncc(-c3ccccc3)cc2C1=O	none
